# Compounds with a hit are over-represented: about 2% of the library has one in this group of screens.
# TRPML3 ag: activates the human TRPML3 channel | HEK293 TRPML3-YFP, Fluo-8 calcium fluorescence; 100% = the carbachol control signal | activation, % at 3 µM | hit rate 0.29% among 220,000 | AID 1448;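 active means activation above its plate's cutoff, the mean activation of the plate's test wells plus 3 SD, cut at about 12% in these data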
# Target sequence (Q8TDD5 whole entry, looked up): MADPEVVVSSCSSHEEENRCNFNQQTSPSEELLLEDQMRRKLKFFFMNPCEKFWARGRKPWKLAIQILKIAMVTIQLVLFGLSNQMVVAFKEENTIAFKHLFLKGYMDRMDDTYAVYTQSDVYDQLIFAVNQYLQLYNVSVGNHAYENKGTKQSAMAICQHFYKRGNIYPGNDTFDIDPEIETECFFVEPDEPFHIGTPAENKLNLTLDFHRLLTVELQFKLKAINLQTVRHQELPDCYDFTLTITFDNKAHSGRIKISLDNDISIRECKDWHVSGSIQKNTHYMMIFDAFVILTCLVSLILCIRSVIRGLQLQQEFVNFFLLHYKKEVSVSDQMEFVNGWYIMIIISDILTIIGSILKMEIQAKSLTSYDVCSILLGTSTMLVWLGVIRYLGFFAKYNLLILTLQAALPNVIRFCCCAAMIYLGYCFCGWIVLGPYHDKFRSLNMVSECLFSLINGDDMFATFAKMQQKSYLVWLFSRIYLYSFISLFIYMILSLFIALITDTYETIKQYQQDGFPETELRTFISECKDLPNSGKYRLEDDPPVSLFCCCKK
#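 system = HEK293 cells stably carrying human TRPML3-YFP | doses = one concentration, 3 µM nominal, 0.3% DMSO | timing = dye loading 1 h 37 °C then 30 min ambient, 125 s read | detection = Fluo-8 calcium dye fluorescence, ex 470-495, em 515-575 nm | benchmarks = high control carbachol 87 µM, low control DMSO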
# zfTRPN1 agonist: zebrafish TRPN1 (NompC) channel agonism; HEK293 zebrafish TRPN1-YFP, Fluo-8 calcium fluorescence; 100% = response to 87 µM carbachol; activation, % at 3 µM; hit rate 0.18% among 220,000; AID 1424;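 active means activation above its plate's cutoff, the mean activation of test wells on that plate plus 3 SD, cut at about 19% in these data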
#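 Control set: carbachol 87 µM as high control, DMSO as low control; system: HEK293 stable line with zebrafish TRPN1-YFP; read-out: % activation versus carbachol response; detection: intracellular calcium fluorescence with Fluo-8; doses: single test compound dose, 3 µM nominal, 0.3% DMSO; schedule: dye 1 h 37 °C plus 30 min RT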
# GPR7 antag: blocks human GPR7 receptor signaling. GPR7-expressing cells, fluorescence antagonist assay. hit rate 1.1% among 290,000. P48145. inhibition, % at 4.4 µM; in the data active means inhibition above about 16%, passing the limit was not always enough;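 further: cells stimulated with the agonist NPW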
# CRFBP-R2 block: blocks CRF-induced signaling of the CRF-BP/CRF-R2 complex | hit rate 0.59% among 350,000 | inhibition, % at 11.8 µM | HEK293 CRF-R2/CRF-BP, CRF-induced calcium fluorescence;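 active means inhibition of the ligand-induced calcium signal above about 50% at the single tested concentration, limit read from the data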
# CRFR2-BP ag: agonists of human CRF-binding protein/CRF-R2 receptor complex; HEK293 CRF-R2/CRF-BP, calcium dye fluorescence (FLIPR); percent of saturating CRF peptide response; activation, % at 13.2 µM; hit rate 0.46% among 350,000; AID 588473;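 active means activation of at least 50%, plus an integration ratio under a set limit after plate pattern correction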
# GPR7 antag cf: human GPR7 antagonism, confirmation assay. shares compounds with GPR7 antag. GPR7-expressing cells, calcium fluorescence antagonist mode. inhibition, % at 4.4 µM. hit rate 52% among 2,400; in the data active means inhibition above about 24%;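 further: stimulated with the GPR7 agonist NPW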
# MCHR1 antagonist: counter-screen for GPR7 antagonists: antagonists of human MCHR1 | shares compounds with GPR7 antag | MCHR1-expressing cells, fluorescence antagonist assay | inhibition, % at 4.4 µM | hit rate 62% among 2,400; in the data active means inhibition above about 22%
# Numbers stand for hits; – = inactive; · = no result given.
SMILES,TRPML3 ag,zfTRPN1 agonist,GPR7 antag,CRFBP-R2 block,CRFR2-BP ag,GPR7 antag cf,MCHR1 antagonist
CCCN(CC(=O)Nc1cccc(Br)c1)CC(=O)Nc1ccc(F)c(F)c1F,–,–,23,–,–,31,47
CC(C)CNS(=O)(=O)c1ccc(NC(=O)Cn2nc(-c3ccc(F)cc3)ccc2=O)cc1,–,–,33.3,–,–,–,–
CCCCN(C)CCCNC(=O)C1(O)c2ccccc2NC(=O)N1c1ccc(Cl)cc1 (configuration not stated),·,·,–,–,–,·,·
O=C(Cn1nc(-c2ccccc2)ccc1=O)Nc1ccc(-n2cnnn2)cc1,–,–,26.6,–,–,–,41.3
CC[C@]12c3[nH]c4cc(-c5ccco5)ccc4c3CCN1C(=O)[C@@H](CC(=O)NCCc1ccccn1)C[C@@H]2C(=O)N1CCN(C(=O)c2ccco2)CC1,·,·,·,–,–,·,·
CCc1ccc(-c2cc(C)no2)cc1S(=O)(=O)NCc1ccccc1OC,·,·,31,–,–,–,31
CC(C)(C)c1cc(CP(=O)(c2ccccc2)c2ccccc2)cc(C(C)(C)C)c1O,·,·,35.2,–,–,29.9,42.4
COc1ccc(-c2cc(C(=O)N(C)Cc3ccccc3)no2)cc1OC,–,–,31,–,–,–,–
Cc1ccc(S(=O)(=O)N2CCCCC2)cc1C(=O)N(C)CCOc1ccccc1,·,·,23,–,–,–,22
Clc1ccc(CN2CCSCC2)cc1Cl,·,·,–,–,–,·,·
CC1CC(C)C[N+](=C2C=C(N3CCCC3)CC(C)(C)C2)C1 (configuration not stated),–,–,49.6,–,–,58.0,53.4
COc1ccccc1CNS(=O)(=O)c1ccc(-c2cc(C)no2)cc1,·,·,–,–,–,·,·
CCOC(=O)C1=C(C)NC(C)=C(C(=O)OCC)C1C(=O)OCC(=O)N(C)Cc1ccccc1,·,·,·,–,–,·,·
COC(=O)c1cc2c(C)c(C)c3ccccn3c-2c1C(=O)OC,–,–,–,–,–,·,·
Cc1cccc(N2CCN(CC(=O)Nc3ccc(S(=O)(=O)N4CCOCC4)cc3)CC2)c1C,·,·,32.6,–,–,–,35.3
CC1(C)CC(=O)C/C(=N/NC(=O)COc2ccc3ccccc3c2Br)C1,·,·,104,–,–,–,–
COc1ccc(Cl)cc1NC(=O)CNc1ccccc1CN(C)C1CCCCC1,–,–,27,–,–,35,47
Cc1nc(N2CCCCC2)sc1C(=O)c1ccc(Cl)c([N+](=O)[O-])c1,–,–,–,·,·,·,·
COc1ccccc1N1CCN(C(=O)COc2ccc(Cl)cc2Br)CC1,–,–,28,–,–,48,47
CCCCc1cc(O)c(CCCC)c(O)c1,36,52,93,–,100,93,96
Cc1ccc(S(=O)(=O)NCCC(=O)NNc2c(F)c(F)cc(F)c2F)cc1,·,·,·,–,–,·,·
COc1ccc(OC)c(NS(=O)(=O)c2c(C(=O)N3CCCCCC3)c(C)n(C)c2C)c1,·,·,45,–,–,28,–
Cc1ccnc(N2C(=O)c3cccc4c([N+](=O)[O-])ccc(c34)C2=O)c1,–,–,–,–,–,·,·
Cc1cccc(N2CCN(CC(=O)Nc3nccs3)CC2)c1C,–,–,35.6,–,–,33.9,35.9
Cc1ccc(C)c(N(C(=O)CNC(=O)c2ccco2)C(C(=O)NC2CCCC2)c2ccncc2)c1 (configuration not stated),·,·,–,–,–,·,·
CSc1ccc(CN2CCCC(N3CCN(c4ccccc4)CC3)C2)cc1 (configuration not stated),·,·,–,–,–,·,·
CCOC(=O)Cc1csc(NC(=O)C(C)c2ccc([N+](=O)[O-])cc2)n1 (configuration not stated),16,22,74,–,–,49,54
CCn1ccnc1CNC(=O)C1CCC(=O)N(Cc2ccccc2F)C1 (configuration not stated),·,·,–,–,–,·,·
COc1cc(/C=C2/SC(=S)N(Cc3ccccc3)C2=O)ccc1OCC(=O)O,·,·,–,–,–,·,·
CCCCn1c(N)c(N(CCOC)C(=O)c2ccc3c(c2)C(=O)N(c2cc(C)ccc2C)C3=O)c(=O)[nH]c1=O,·,·,–,–,–,·,·
